From PubChem BioAssay AID588818 (Broad Institute, 2011)

System: ldlA[mSR-BI] cells, [3H]cholesterol efflux to HDL
Test: SR-BI cellular [3H]cholesterol release modulation – ldlA[mSR-BI] cells, powder samples, mechanism study for SR-BI HDL uptake inhibitor project, late-stage follow-up (AID 588818)
Settings: at 1 µM; active compounds read low
Method in brief: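 Material: ldlA[mSR-BI] cells carrying a [3H]cholesterol label | Also added: HDL, 100 µg/mL final | Timing: 1 h compound pretreatment, 2 h HDL efflux | Measured by: Liquid scintillation counting of [3H]cholesterol in medium and cells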

SMILES	cholesterol efflux relative to neutral control [%]
CCOC(=O)N1CCC(NC(=O)c2ccc3c(c2)N(Cc2ccc(F)cc2)CCS3)CC1	14.1
COc1ccc(-c2nnn(CC(=O)N(C3CCCCC3)C(C)C(=O)NC3CCCC3)n2)cc1OC (stereo not given)	13.1
O=C(Nc1ccc(-c2nc3cc(NC(=O)c4ccc(NC(=O)c5cccc6ccccc56)cc4)ccc3[nH]2)cc1)c1ccc(NC(=O)c2cccc3ccccc23)cc1	10.3
O=C(Nc1ccc(-c2nc3cc(NC(=O)c4ccccc4[N+](=O)[O-])ccc3o2)cc1)c1ccccc1[N+](=O)[O-]	5.29
CCC(=O)N1CCc2cc(-c3csc(NC(=O)c4ccco4)n3)ccc21	11.5
